Assay results pooled from the literature.
Each line is one published result; the experiments were not run side by side.
Target: Homeodomain-interacting protein kinase 1 (HIPK1, Homo sapiens, UniProt Q86Z02)
Effect on: enzyme activity
Action: inhibitor

`Cc1ccc(C(=O)Nc2ccc(CN3CCN(C)CC3)c(C(F)(F)F)c2)cc1C#Cc1cnc2cccnn12` gave a remaining activity of 86% (23.5 nM).
The remaining activity of `O=C(O)c1ccc2c(c1)nc(NCc1ccccc1)c1ncncc12` is reported as 70% (radiometric; 1 µM).
With `CC(C)(C)c1nc(-c2cccc(NS(=O)(=O)c3c(F)cccc3F)c2F)c(-c2ccnc(N)n2)s1` the remaining activity was 87% (radiometric; 1 µM).
With `Cn1c(=O)n(-c2ccc(C(C)(C)C#N)cc2)c2c3cc(-c4cnc5ccccc5c4)ccc3ncc21` the remaining activity was 89% (10 µM).
`N#Cc1cccc(Nc2nc3cc(C(=O)O)ccc3c3cnccc23)c1` gave a remaining activity of 5% (radiometric; 1 µM).
`CCCOc1ccc(OC)c(F)c1C(=O)c1ccc(C(=O)N[C@@H]2CNC[C@H]2NC(=O)c2ccc3[nH]ncc3c2)cc1` has a remaining activity of 97% (10 µM).
For `CC(C)(O)[C@H]1CC[C@H](Nc2ccc3ncc(-c4cccc(C(F)(F)F)c4)n3n2)CC1`, the remaining activity was 83.9% (1 µM).
`Cc1cnc(NC2CCOCC2)nc1-n1cnc(C(=O)NC(CN)c2cc(F)cc(Cl)c2)c1` (stereo not shown) has a remaining activity of 87% (radiometric; 1 µM).
`Oc1cccc(-c2nc(N3CCOCC3)c3oc4ncccc4c3n2)c1` gave a remaining activity of 63% (10 µM).
The remaining activity of `O=C(O)c1ccc2c(c1)nc(Nc1cccc(F)c1)c1ccncc12` is reported as 6% (radiometric; 1 µM).
For `CCN(CC)c1ccc(C2=NNC(=O)CC2C)cc1[N+](=O)[O-]` (stereo not shown), the remaining activity was 132% (10 µM).
The remaining activity of `CC(C)(C)c1nc2c(s1)c1nc(N)ncc1c1ccc(NS(=O)(=O)c3c(F)cccc3F)c(F)c12` is reported as 81% (radiometric; 1 µM).
The remaining activity of `COc1cc(Nc2cnc(C#N)c(O[C@H](C)CN(C)C)n2)ncc1-c1cnn(C)c1` is reported as 107% (radiometric; 10 µM).
For `O=C(O)c1ccc2c(c1)nc(Nc1ccc(Cl)cc1)c1ncncc12`, the remaining activity was 4% (radiometric; 1 µM).
For `O=C(Nc1cnn(-c2csc(C(=O)NC3COC3)c2)c1)Nc1ccccc1Cl`, the remaining activity was 96.3% (5 µM).
`O=C(O)c1ccc2c(c1)nc(Nc1ccccc1Cl)c1ncncc12` has a remaining activity of 13% (radiometric; 1 µM).
`COc1cc(Cl)c(C(=O)N[C@@H](CN[C@H]2CC[C@@H](N)CC2)Cc2ccc(C#N)cc2)cc1-c1ccc(CN[C@H](C)c2ccc(C)cc2)o1` gave a remaining activity of 101% (1 µM).
The remaining activity of `O=C(O)c1ccc2c(c1)nc(NCCc1cccc(F)c1)c1ncncc12` is reported as 15% (radiometric; 1 µM).
`O=C(Nc1cnn(-c2csc(C(=O)NC3COC3)c2)c1)Nc1c(F)cccc1Cl` gave a remaining activity of 91.7% (5 µM).
